Assay outcomes deposited in PubChem BioAssay by several laboratories.
FGF22 binding: FGF22 (human) thermal shift binding; 340,000 tested, 1.5% active; AID 651658; activity (Tm shift, normalised), % at 9.99 µM; recombinant FGF22 thermal shift, SYPRO orange fluorescence; percent of sucrose octasulfate shift, DMSO zero;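 active = mean Tm shift, scaled 0 neutral to 100 positive control, at about 1.3% or above, every replicate too, limit read from the data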
Target sequence (Q9HCT0 whole entry, looked up): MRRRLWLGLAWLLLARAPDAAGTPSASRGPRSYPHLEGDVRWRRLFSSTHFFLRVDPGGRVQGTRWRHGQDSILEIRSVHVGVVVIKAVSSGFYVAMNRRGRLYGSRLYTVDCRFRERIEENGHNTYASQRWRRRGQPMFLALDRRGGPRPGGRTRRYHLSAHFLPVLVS
NSD2 HMT inh: NSD2 (human) methyltransferase inhibition | inhibition, % at 12.5 µM | 310,000 tested, 0.54% active | AID 743445 | O96028 | NSD2 peptide methylation, AlphaScreen, 120 min; in the data active = inhibition above about 50%
UCH37 DUB inh: human UCH37 deubiquitinating enzyme inhibition. Q9Y5K5. purified proteasome/UCH37, Ub-AMC cleavage fluorescence. inhibition, % (no concentration beside the values). 330,000 tested, 0.33% active;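 active = mean inhibition over replicate wells above about 20%, limit read from the data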;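 also: 0% = compound-free wells with enzyme and 100% = wells lacking proteasome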
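Assay system: Proteasome-bound UCH37. Buffer or medium: pH 7.4 Tris-HCl (50 mM) with ovalbumin, ATP-MgCl2, DTT. Incubation: 30 min preincubation with enzyme, 25 min cleavage at room temperature. Measured by: fluorescence, ex 355 nm, em 460 nm. Read-out basis: percent inhibition. Control set: wells without proteasome as full block, compound-free enzyme plus substrate as uninhibited.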
SIRT5 inh: blocks human SIRT5 desuccinylation of peptide | Q9NXA8 | Purified SirT5, succinyl-peptide AMC, trypsin-coupled fluorescence | inhibition, % at 15 µM | 330,000 tested, 1.1% active; in the data active = inhibition above about 15%
CASP6 VEID inh: inhibitors of human caspase-6; P55212; purified caspase-6, Z-VEID-R110 cleavage fluorescence; inhibition, % at 12.5 µM; 350,000 tested, 0.53% active; AID 686996;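 active = mean inhibition across replicates at least about 35%, with every replicate also reaching that limit, limit read from the data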;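 also: 0% = median of neutral control wells and 100% = no fluorescence left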
Target sequence (P55212 24-179 limits assumed): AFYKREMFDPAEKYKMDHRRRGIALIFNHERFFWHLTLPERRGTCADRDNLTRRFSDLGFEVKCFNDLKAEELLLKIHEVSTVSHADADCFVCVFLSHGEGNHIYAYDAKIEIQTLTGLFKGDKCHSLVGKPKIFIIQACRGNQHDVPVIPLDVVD
Target sequence (P55212 194-293 limits assumed): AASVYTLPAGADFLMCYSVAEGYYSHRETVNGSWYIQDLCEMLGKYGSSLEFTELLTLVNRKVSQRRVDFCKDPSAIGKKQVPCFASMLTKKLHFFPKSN
* = called active by the depositor; nt = not tested or not shown; ! = not confirmed by another sample. An excerpt weighted towards active compounds, which were near 2.6% of everything screened.

SMILES	FGF22 binding	NSD2 HMT inh	UCH37 DUB inh	SIRT5 inh	CASP6 VEID inh
C=CC[C@]1(C(=O)N(C)C)COC(c2ccc(OCCCO)cc2)=N1	0	nt	nt	4	0
CCCCn1c2c(cc(C(=O)OC)c1=O)C(=O)CCC2	0	nt	-11	-8	4
O=C(N[C@H]1CC[C@H](CC(=O)N2CCc3ccccc3C2)O[C@@H]1CO)C1CCOCC1	0	nt	nt	0	-1
C[C@@H]1CCCCO[C@@H](CN(C)Cc2ccc(C(F)(F)F)cc2)[C@@H](C)CN([C@@H](C)CO)C(=O)c2cc(NS(=O)(=O)c3ccc(Cl)cc3)ccc2O1	0	nt	nt	16*	0
C[C@@H]1CCCCO[C@H](CN(C)C(=O)Nc2cccc3ccccc23)[C@H](C)CN([C@@H](C)CO)C(=O)c2cc(NC(=O)Nc3cccc4ccccc34)ccc2O1	0	nt	nt	2	0
CC(C)c1nc2c(s1)CCc1onc(-c3ccc(Cl)cc3)c1-2	0	nt	24*	nt	nt
COc1ccc(S(=O)(=O)Nc2ccc3c(c2)C(=O)N([C@@H](C)CO)C[C@@H](C)[C@@H](CN(C)Cc2ccc4c(c2)OCO4)O3)cc1	0	nt	nt	2	0
NC(=O)C1CCN(C2=C(NS(=O)(=O)c3ccccc3)C(=O)c3ccccc3C2=O)CC1	0	17	16	-15	9
CC(C)C#Cc1ccc([C@@H]2[C@@H](CO)N3C(=O)CN(C(=O)C4CCCCC4)C[C@H]23)cc1	1	nt	nt	1	2
COc1ccc(-c2ccnc3ncnn23)cc1	43*	-1	nt	-79	-2
COCc1cn([C@@H]2C[C@@H]3O[C@H](CO)CC[C@@H]3O[C@@H]2CCc2ccc(-c3ccc(OC)cc3)cc2)nn1	nt	nt	nt	-4	0
CO[C@@H]1CN(C)C(=O)c2ccc(NC(=O)C3CC3)cc2OC[C@@H](C)N(C(=O)Cc2ccccn2)C[C@@H]1C	0	nt	nt	0	0
CCc1ccc(S(=O)(=O)Nc2ccc(O)c3ccccc23)cc1	0	0	nt	-2	33
CCCN(CCC)CCCNC(=S)Nc1ccc2nc(N3CCN(C)CC3)cc(C)c2c1	0	35	-9	0	-64
Cc1ccccc1CS(=O)(=O)CCC(=O)NCCCN1CCN(c2ccccc2F)CC1	nt	2	33*	-2	-22
O=C(C[C@H]1C=C[C@@H](NC(=O)Nc2cc(F)ccc2F)[C@@H](CO)O1)NCCCN1CCOCC1	0	nt	nt	0	-3
COCCN(C(=O)c1cc2c(s1)CCC2)c1c(N)n(CC(C)C)c(=O)[nH]c1=O	0	1	6	-3	52*
Cc1ccc(N(CCC#N)C(=O)COC(=O)c2cc(C)oc2C)cc1	0	-1	-2	2	3
C[C@H](CO)N1C[C@H](C)[C@H](CN(C)C)Oc2c(NS(=O)(=O)c3cn(C)cn3)cccc2C1=O	0	nt	nt	-2	-1
CC=Cc1ccc2n(c1=O)C[C@@H]1[C@@H](CO)[C@H](C(=O)NC3CCC3)[C@H]2N1Cc1ccccc1 (mixture of isomers)	0	nt	nt	0	-2
CCS(=O)(=O)c1nc(S(=O)(=O)c2ccc(Cl)cc2)c(N2CCC(C(N)=O)CC2)s1	0	nt	4	-1	3
C[C@H](CO)N1C[C@H](C)[C@@H](CN(C)C(=O)c2ccc(N3CCN(C)CC3)cc2)OCc2cnnn2CCCC1=O	0	nt	nt	33*!	-4
Cc1cc(C)n(CCC(=O)NN=Cc2ccc(O)cc2O)n1	nt	nt	-9	nt	nt
C[C@@H]1CN([C@H](C)CO)C(=O)Cc2cc(NC(=O)Cc3ccccc3)ccc2O[C@@H]1CN(C)C	0	nt	nt	-4	0
C/C=C/c1ccc2c(c1)O[C@@H](CN(C)S(C)(=O)=O)[C@H](C)CN([C@@H](C)CO)S2(=O)=O	0	nt	nt	-5	2
SMILES	FGF22 binding	NSD2 HMT inh	UCH37 DUB inh	SIRT5 inh	CASP6 VEID inh
O=C(COc1cccc2ccccc12)N/N=C/c1ccncc1	43*	-4	nt	-1	4
C[C@@H]1CN([C@H](C)CO)C(=O)Cc2cc(NC(=O)Cc3cn(C)c4ccccc34)ccc2O[C@H]1CN(C)C(=O)Nc1ccc(C(F)(F)F)cc1	0	nt	nt	-1	-8
Cc1ccc(-c2ccc(CN3C(C(C)C)C(=O)N(Cc4cn(Cc5ccco5)nn4)CCS3(=O)=O)cc2)cc1 (stereo not drawn)	0	nt	nt	16*	18
Cc1ccc(S(=O)(=O)N2CCOCC2)cc1NC(=O)CSc1nccn1C	nt	-4	2	nt	nt
N#C/C(=C/c1ccc(-c2cc(C(=O)O)cc(C(=O)O)c2)o1)c1nc2ccccc2s1	nt	nt	28*	nt	nt
COc1cc(/C=C2\S/C(=N/S(=O)(=O)c3ccc(C)cc3)NC2=O)c([N+](=O)[O-])cc1OC	nt	28	20*	nt	nt
CC1=C/C(=N\NC(=S)NCc2ccccc2)CC1	1	4	nt	18*	-3
COC(=O)c1c(NC(=O)/C=C/C(=O)O)sc(C)c1-c1ccc(C(C)C)cc1	nt	19	6	5	37*
Cc1ccc(S(=O)(=O)Nc2ccc3c(c2)C(=O)N([C@@H](C)CO)C[C@H](C)[C@@H](CN(C)C(=O)Nc2ccc(F)cc2)O3)cc1	0	nt	nt	3	2
C[C@@H]1CN([C@@H](C)CO)S(=O)(=O)c2ccc(C3=CCCC3)cc2O[C@H]1CN(C)C(=O)c1ccccc1	0	nt	nt	1	0
C[C@@H]1CCCCO[C@H](CN(C)S(=O)(=O)c2cn(C)cn2)[C@@H](C)CN([C@@H](C)CO)C(=O)c2cc(NS(=O)(=O)c3cccs3)ccc2O1	0	nt	nt	-2	11
Brc1ccc(COc2ncnc3ccccc23)cc1	0	-4	4	-2	2
O=C(Nc1ccccc1F)N1C[C@@H]2N[C@H](C1)C2c1ccc(/C=C/c2ccccc2)cc1 (stereo partly drawn)	nt	nt	nt	27*	-1
CCOc1ccc(C=NNC(=O)c2ccc(Cn3cc(Br)cn3)o2)cc1	nt	nt	5	nt	nt
O=S(=O)(c1ccc(F)cc1)N1CCCCN2[C@H](C1)[C@@H](c1ccc(C#CC3CC3)cc1)[C@@H]2CO	-1	nt	nt	8	2
CCOC(=O)C1CCN(CC(=O)N(CC(C)C)c2c(N)n(CC(C)C)c(=O)[nH]c2=O)CC1	44*	-3	0	-6	-4
CC(C)(O)C#Cc1ccc([C@@H]2[C@H](CO)N3CCCCN(C(=O)c4ccncc4)C[C@@H]23)cc1	0	nt	nt	-1	3
C[C@@H]1CN([C@H](C)CO)C(=O)c2ccccc2-c2ccccc2CO[C@H]1CN(C)C(=O)Nc1ccccc1C(F)(F)F	0	nt	nt	nt	1
COc1ccc(S(=O)(=O)N2CCC(C(=O)N[C@H](C(=O)NCc3ccccc3)C(C)C)CC2)cc1	44*	-3	nt	nt	-2
CN(C)CCCNC(=O)CCc1nc2ccccc2c(=O)[nH]1	nt	0	20*	nt	nt
COc1cccc2c1OCC/C2=N\NC(=O)C(C)Oc1ccc([N+](=O)[O-])cc1 (stereo not drawn)	62*	3	nt	2	3
C[C@@H]1CCCCO[C@H](CN(C)Cc2ccc(C(F)(F)F)cc2)[C@@H](C)CN([C@@H](C)CO)C(=O)c2cc(NS(=O)(=O)c3ccccc3)ccc2O1	nt	nt	nt	20*	1
Cc1ccc(S(=O)(=O)Nc2ccc3c(c2)C(=O)N([C@H](C)CO)C[C@H](C)[C@@H](CN(C)C(=O)C2CCCCC2)OCCCC[C@H](C)O3)cc1	nt	nt	nt	8	1
Nc1nnn(CC(=O)NN=Cc2ccncc2)n1	nt	nt	3	nt	nt
Cc1csc(N2CCCC2=O)n1	1	1	3	21*	-2
COc1ccc2oc(=NNC(=O)c3cccs3)c(C(N)=O)cc2c1	nt	nt	5	nt	nt
CC(C)C[C@@]12C(=O)N(c3cccc(Cl)c3)C(=O)N1[C@H](c1ccc(Cl)cc1)[C@@H]1C(=O)N(C3CCCCC3)C(=O)[C@@H]12	1.6*	nt	1	-5	-1
Cc1cc2c(Nc3ccccc3)ncnc2s1	0	-3	2	16*	-5
CC(C)(C)C(=O)/C=c1\s/c(=C\c2ccc(-c3ccc([N+](=O)[O-])cc3)o2)c(=O)n1CC(=O)NC(N)=O	44*	nt	nt	2	1
